{"source": "ChEMBL document CHEMBL1667822", "about": "“Selective antagonists of mouse trace amine-associated receptor 1 (mTAAR1): discovery of EPPTB (RO5212773)” (Bioorg Med Chem Lett, 2011)", "key": {"[1]": {"target": "5-hydroxytryptamine receptor 3A (Homo sapiens) (UniProt P46098)", "experiment": "Displacement of [3H]BRL 43694 from human recombinant 5HT3 receptor expressed in CHO cells", "type": "cell-based", "settings": "concentration not given here"}, "[2]": {"target": "Nociceptin receptor (Homo sapiens) (UniProt P41146)", "experiment": "Displacement of [3H]nociceptin from human recombinant ORL1 receptor expressed in H recombinant HEK293 cells", "type": "cell-based", "settings": "concentration not given here"}, "[3]": {"target": "Substance-K receptor (Homo sapiens) (UniProt P21452)", "sequence (P21452 whole entry)": "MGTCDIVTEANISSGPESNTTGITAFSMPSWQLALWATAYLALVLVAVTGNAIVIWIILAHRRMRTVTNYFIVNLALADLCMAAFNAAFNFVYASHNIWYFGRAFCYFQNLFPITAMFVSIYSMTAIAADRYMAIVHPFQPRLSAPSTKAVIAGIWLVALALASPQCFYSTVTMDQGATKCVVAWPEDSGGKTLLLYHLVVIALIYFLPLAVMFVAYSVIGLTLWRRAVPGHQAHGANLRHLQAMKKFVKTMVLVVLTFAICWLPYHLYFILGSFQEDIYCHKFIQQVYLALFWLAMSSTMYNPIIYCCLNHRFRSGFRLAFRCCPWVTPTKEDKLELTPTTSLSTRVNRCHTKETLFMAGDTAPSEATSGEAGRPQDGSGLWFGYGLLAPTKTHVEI", "experiment": "Displacement of [125I]NKA from human recombinant NK2 receptor expressed in CHO cells", "type": "cell-based", "settings": "concentration not given here"}, "[4]": {"target": "Beta-2 adrenergic receptor (Homo sapiens) (UniProt P07550)", "experiment": "Displacement of [3H](-)CGP 12177 from human recombinant beta2 receptor expressed in CHO cells", "type": "cell-based", "settings": "concentration not given here"}, "[5]": {"experiment": "Half life in mouse at 2.5 mg/kg, iv", "type": "ADME, organism-based", "set-up": "dose 2.5 mg/kg, route intravenous", "settings": "in vivo", "procedure,_shortened": "(§1)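 Single-dose pharmacokinetics in mice comparing parenteral routes: intravenous at 2.5 mg/kg and intraperitoneal at 5 mg/kg. Plasma concentrations were followed over time. Bioavailability was derived for the ip route, and Cmax was taken from the ip plasma profile.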"}, "[6]": {"target": "Sodium-dependent dopamine transporter (Homo sapiens) (UniProt Q01959)", "experiment": "Inhibition of human dopamine transporter at 10 uM"}, "[7]": {"target": "5-hydroxytryptamine receptor 6 (Homo sapiens) (UniProt P50406)", "sequence (P50406 whole entry)": "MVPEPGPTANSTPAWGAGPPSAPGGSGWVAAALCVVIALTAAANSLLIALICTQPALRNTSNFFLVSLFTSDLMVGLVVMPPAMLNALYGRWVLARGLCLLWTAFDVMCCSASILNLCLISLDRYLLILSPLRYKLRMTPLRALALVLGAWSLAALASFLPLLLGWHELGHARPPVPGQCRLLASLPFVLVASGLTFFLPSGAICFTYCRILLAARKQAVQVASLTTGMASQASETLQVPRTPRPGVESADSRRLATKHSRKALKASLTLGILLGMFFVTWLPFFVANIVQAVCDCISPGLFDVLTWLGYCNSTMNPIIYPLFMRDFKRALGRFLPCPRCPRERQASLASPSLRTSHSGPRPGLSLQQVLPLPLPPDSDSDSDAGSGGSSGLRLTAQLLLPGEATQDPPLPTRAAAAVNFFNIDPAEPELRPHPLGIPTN", "experiment": "Displacement of [3H]LSD from human recombinant 5HT6 receptor expressed in CHO cells", "type": "cell-based", "settings": "concentration not given here"}, "[8]": {"target": "B2 bradykinin receptor (Homo sapiens) (UniProt P30411)", "sequence (P30411 whole entry)": "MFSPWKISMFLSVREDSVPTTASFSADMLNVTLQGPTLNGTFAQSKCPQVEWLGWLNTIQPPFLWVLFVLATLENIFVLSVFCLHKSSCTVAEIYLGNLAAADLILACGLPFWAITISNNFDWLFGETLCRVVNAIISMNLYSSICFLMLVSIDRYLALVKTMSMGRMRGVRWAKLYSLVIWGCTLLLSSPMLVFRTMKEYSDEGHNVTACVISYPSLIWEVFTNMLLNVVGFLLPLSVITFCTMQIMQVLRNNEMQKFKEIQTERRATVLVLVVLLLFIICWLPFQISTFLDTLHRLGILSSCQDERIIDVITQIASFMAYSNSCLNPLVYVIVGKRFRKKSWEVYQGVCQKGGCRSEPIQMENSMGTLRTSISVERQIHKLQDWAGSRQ", "experiment": "Displacement of [3H]bradykinin from human recombinant bradykinin B2 receptor expressed in CHO cells", "type": "cell-based", "settings": "concentration not given here"}, "Rattus norvegicus [9]": {"species_on_record": "Rattus norvegicus", "experiment": "Displacement of [125I]a-dendrotoxin from K+V channel in rat cerebral cortex", "type": "tissue-based", "settings": "concentration not given here"}, "[10]": {"target": "Adrenergic receptor alpha-1 (Rattus norvegicus) (UniProt P15823+P23944+P43140)", "experiment": "Displacement of [3H]prazosine from alpha1 receptor in rat cerebral cortex", "type": "tissue-based", "settings": "concentration not given here"}, "[11]": {"target": "Adenosine receptor A3 (Homo sapiens) (UniProt P0DMS8)", "sequence (P0DMS8 whole entry)": "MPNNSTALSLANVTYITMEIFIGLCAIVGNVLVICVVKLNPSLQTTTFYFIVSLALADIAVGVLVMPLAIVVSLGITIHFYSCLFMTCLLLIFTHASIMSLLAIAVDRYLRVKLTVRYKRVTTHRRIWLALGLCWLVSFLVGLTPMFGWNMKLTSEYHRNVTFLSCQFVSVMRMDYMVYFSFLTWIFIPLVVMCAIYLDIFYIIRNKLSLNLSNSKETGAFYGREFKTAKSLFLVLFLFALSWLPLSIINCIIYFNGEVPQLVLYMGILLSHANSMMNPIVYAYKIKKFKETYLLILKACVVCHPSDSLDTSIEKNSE", "experiment": "Displacement of [3H]AB-MECA from human recombinant A3 receptor expressed in HEK293 cells", "type": "cell-based", "settings": "concentration not given here"}, "[12]": {"target": "monoamine oxidase-B (MAO-B) (Rattus norvegicus, UniProt P19643)", "sequence (P19643 whole entry)": "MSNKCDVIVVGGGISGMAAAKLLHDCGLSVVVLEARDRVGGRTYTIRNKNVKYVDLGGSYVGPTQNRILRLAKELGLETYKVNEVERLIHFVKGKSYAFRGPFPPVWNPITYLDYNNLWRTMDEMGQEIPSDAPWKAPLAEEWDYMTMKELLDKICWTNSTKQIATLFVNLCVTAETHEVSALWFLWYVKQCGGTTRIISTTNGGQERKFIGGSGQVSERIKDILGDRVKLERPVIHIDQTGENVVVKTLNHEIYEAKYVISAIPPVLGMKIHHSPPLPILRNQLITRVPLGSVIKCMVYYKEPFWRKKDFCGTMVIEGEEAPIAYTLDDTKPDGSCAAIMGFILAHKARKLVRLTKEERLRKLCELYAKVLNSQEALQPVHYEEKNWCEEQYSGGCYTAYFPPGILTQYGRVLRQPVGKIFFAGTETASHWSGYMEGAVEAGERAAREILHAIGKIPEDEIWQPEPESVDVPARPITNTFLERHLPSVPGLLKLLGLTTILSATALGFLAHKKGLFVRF", "experiment": "Inhibition of rat monoamine oxidase-B at 10 uM"}, "[13]": {"target": "D(1A) dopamine receptor (Homo sapiens) (UniProt P21728)", "experiment": "Displacement of [3H]SCH 23390 from human recombinant dopamine D1 receptor expressed in CHO cells", "type": "cell-based", "settings": "concentration not given here"}, "[14]": {"experiment": "Ratio of drug level in brain to plasma in mouse at 5 mg/kg, ip", "type": "ADME, organism-based", "set-up": "dose 5 mg/kg, route intraperitoneal", "settings": "read-out: BPR", "procedure,_shortened": "(§2)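 Single-dose pharmacokinetics in mice with parenteral dosing, either 2.5 mg/kg iv or 5 mg/kg ip. Drug levels were measured in plasma, with brain exposure taken as the brain/plasma concentration ratio.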"}, "[15]": {"target": "T1, Trace amine-associated receptor 1 (Mus musculus, UniProt Q923Y8)", "T1 sequence (Q923Y8 whole entry)": "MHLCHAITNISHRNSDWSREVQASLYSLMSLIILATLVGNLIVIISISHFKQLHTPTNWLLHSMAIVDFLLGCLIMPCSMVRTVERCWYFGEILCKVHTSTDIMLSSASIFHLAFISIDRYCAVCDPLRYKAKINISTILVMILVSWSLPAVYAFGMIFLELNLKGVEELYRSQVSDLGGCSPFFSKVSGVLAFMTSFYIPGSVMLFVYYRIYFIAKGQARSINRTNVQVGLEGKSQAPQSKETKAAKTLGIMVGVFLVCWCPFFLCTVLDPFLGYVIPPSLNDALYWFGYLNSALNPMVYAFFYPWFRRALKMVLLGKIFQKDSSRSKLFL", "experiment": "Inhibition of mouse TAAR1"}, "Homo sapiens": {"species_on_record": "Homo sapiens", "experiment": "Inhibition of human vasoactive intestinal peptide receptor VPAC1 at 10 uM"}, "[16]": {"target": "Histamine H1 receptor (Homo sapiens) (UniProt P35367)", "experiment": "Displacement of [3H]pyrilamine from human recombinant histamine H1 receptor expressed in HEK293 cells", "type": "cell-based", "settings": "concentration not given here"}, "[17]": {"target": "monoamine oxidase-A (MAO-A) (Rattus norvegicus, UniProt P21396)", "sequence (P21396 whole entry)": "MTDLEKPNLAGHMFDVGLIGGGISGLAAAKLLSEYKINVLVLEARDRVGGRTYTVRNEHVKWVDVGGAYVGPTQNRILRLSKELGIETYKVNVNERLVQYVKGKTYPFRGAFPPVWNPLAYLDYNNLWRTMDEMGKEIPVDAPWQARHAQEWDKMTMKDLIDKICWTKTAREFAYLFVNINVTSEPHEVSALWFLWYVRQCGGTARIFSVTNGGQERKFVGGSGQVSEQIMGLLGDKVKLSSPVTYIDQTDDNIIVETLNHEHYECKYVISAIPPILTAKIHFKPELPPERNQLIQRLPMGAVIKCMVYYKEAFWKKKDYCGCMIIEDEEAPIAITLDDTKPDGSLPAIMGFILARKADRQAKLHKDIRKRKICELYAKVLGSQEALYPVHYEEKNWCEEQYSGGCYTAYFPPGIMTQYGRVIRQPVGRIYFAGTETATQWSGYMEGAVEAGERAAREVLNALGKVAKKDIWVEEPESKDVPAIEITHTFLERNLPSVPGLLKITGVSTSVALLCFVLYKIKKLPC", "experiment": "Inhibition of rat monoamine oxidase-A at 10 uM"}, "[18]": {"target": "Melanocortin receptor 4 (Homo sapiens) (UniProt P32245)", "experiment": "Displacement of [125I]NDP-a-MSH from human recombinant MC4 receptor expressed in CHO cells", "type": "cell-based", "settings": "concentration not given here"}, "Rattus norvegicus [19]": {"species_on_record": "Rattus norvegicus", "experiment": "Displacement of [3H]batrachotoxinin from sodium channel in rat cerebral cortex", "type": "tissue-based", "settings": "concentration not given here"}, "[20]": {"target": "5-hydroxytryptamine receptor 1B (Rattus norvegicus) (UniProt P28564)", "experiment": "Displacement of [125I]CYP from 5HT1B receptor expressed in rat cerebral cortex", "type": "tissue-based", "settings": "concentration not given here"}, "Rattus norvegicus [21]": {"species_on_record": "Rattus norvegicus", "experiment": "Inhibition of rat ca2+ channel verapamil site at 10 uM"}, "[22]": {"target": "Muscarinic acetylcholine receptor M2 (Homo sapiens) (UniProt P08172)", "sequence (P08172 whole entry)": "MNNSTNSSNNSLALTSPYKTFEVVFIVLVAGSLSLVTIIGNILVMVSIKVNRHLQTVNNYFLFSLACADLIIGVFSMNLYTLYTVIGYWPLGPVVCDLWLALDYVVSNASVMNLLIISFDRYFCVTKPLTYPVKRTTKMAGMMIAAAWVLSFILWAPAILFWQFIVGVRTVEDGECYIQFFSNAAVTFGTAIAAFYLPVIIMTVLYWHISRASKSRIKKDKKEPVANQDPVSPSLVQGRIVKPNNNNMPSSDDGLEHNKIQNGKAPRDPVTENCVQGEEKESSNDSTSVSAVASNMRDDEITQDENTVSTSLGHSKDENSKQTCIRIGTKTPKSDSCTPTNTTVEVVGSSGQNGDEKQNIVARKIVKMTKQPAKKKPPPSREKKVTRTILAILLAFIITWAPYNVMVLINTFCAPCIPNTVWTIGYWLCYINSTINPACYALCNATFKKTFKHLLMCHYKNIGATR", "experiment": "Displacement of [3H]AF-DX 384 from human recombinant muscarinic M2 receptor expressed in CHO cells", "type": "cell-based", "settings": "concentration not given here"}, "[23]": {"experiment": "Cmax in mouse at 5 mg/kg, ip", "type": "ADME, organism-based", "set-up": "dose 5 mg/kg, route intraperitoneal", "settings": "in vivo", "procedure,_shortened": "as §1"}, "[24]": {"experiment": "Ratio of drug level in brain to plasma in mouse at 2.5 mg/kg, iv", "type": "ADME, organism-based", "set-up": "dose 2.5 mg/kg, route intravenous", "settings": "read-out: BPR", "procedure,_shortened": "as §2"}, "[25]": {"target": "Melatonin receptor type 1A (Homo sapiens) (UniProt P48039)", "experiment": "Displacement of [125I]2-iodomelatonin from human recombinant MT1 receptor expressed in CHO cells", "type": "cell-based", "settings": "concentration not given here"}, "[26]": {"target": "Muscarinic acetylcholine receptor M3 (Homo sapiens) (UniProt P20309)", "experiment": "Displacement of [3H]4-DAMP from human recombinant muscarinic M3 receptor expressed in CHO cells", "type": "cell-based", "settings": "concentration not given here"}, "[27]": {"target": "Sodium-dependent noradrenaline transporter (Homo sapiens) (UniProt P23975)", "sequence (P23975 whole entry)": "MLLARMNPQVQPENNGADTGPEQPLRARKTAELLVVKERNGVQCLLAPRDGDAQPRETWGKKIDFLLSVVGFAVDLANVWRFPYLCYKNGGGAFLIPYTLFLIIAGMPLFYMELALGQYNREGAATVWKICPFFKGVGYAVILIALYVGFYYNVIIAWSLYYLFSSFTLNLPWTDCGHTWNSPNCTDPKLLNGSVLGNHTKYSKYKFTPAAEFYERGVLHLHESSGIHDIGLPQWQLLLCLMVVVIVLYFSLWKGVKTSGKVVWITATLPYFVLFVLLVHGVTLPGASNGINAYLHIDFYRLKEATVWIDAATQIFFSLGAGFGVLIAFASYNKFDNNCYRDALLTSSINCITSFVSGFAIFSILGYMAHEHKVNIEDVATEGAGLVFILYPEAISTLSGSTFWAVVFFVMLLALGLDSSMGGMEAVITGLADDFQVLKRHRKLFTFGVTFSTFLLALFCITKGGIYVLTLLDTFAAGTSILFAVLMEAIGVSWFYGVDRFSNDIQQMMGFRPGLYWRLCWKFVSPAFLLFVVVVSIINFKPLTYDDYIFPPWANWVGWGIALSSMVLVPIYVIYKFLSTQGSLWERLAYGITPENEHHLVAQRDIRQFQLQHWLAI", "experiment": "Inhibition of human norepinephrine transporter at 10 uM"}, "[28]": {"target": "Cannabinoid receptor 1 (Homo sapiens) (UniProt P21554)", "sequence (P21554 whole entry)": "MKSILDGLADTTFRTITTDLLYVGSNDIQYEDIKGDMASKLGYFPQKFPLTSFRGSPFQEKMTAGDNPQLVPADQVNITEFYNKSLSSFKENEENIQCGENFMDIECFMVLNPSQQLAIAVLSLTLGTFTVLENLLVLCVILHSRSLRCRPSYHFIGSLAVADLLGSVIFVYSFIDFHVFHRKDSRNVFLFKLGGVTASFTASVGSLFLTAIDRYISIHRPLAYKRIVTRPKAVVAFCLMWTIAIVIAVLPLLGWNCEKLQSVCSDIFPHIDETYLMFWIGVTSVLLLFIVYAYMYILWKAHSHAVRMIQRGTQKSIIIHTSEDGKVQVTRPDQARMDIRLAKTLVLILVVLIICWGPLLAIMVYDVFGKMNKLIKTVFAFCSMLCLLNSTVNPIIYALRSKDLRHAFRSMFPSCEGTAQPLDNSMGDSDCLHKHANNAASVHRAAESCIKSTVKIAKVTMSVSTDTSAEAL", "experiment": "Inhibition of human cannabinoid CB1 receptor at 10 uM"}, "Rattus norvegicus [29]": {"species_on_record": "Rattus norvegicus", "experiment": "Displacement of [3H]GABA from GABA receptor in rat cerebral cortex", "type": "tissue-based", "settings": "concentration not given here"}, "[30]": {"experiment": "Volume of distribution at steady state in mouse at 2.5 mg/kg, iv", "type": "ADME, organism-based", "set-up": "dose 2.5 mg/kg, route intravenous", "settings": "in vivo, read-out: Vdss", "procedure,_shortened": "as §2"}, "[31]": {"target": "Mu-type opioid receptor (Homo sapiens) (UniProt P35372)", "experiment": "Displacement of [3H]DAMGO from human recombinant mu opioid receptor expressed in HEK293 cells", "type": "cell-based", "settings": "concentration not given here"}, "[32]": {"target": "C-X-C chemokine receptor type 2 (Homo sapiens) (UniProt P25025)", "sequence (P25025 whole entry)": "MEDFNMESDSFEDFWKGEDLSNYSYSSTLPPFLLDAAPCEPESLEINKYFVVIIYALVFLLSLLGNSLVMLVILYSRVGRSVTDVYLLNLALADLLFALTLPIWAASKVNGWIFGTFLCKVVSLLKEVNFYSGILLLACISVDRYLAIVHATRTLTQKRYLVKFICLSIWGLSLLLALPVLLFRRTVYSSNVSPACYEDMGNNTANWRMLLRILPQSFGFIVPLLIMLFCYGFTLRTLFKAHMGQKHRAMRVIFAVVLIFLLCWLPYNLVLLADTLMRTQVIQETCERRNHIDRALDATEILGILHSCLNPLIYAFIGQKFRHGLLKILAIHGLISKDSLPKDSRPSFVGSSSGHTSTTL", "experiment": "Displacement of [125I]IL-8 from human recombinant CXCR2 receptor expressed in HEK293 cells", "type": "cell-based", "settings": "concentration not given here"}, "[33]": {"target": "Neuropeptide Y receptor type 2 (Homo sapiens) (UniProt P49146)", "experiment": "Displacement of [125I]peptide YY from human recombinant Y2 receptor expressed in KAN-TS cells", "type": "cell-based", "settings": "concentration not given here"}, "[34]": {"target": "5-hydroxytryptamine receptor 2A (Homo sapiens) (UniProt P28223)", "experiment": "Displacement of [3H]Ketanserin from human recombinant 5HT2A receptor expressed in HEK293 cells", "type": "cell-based", "settings": "concentration not given here"}, "[35]": {"target": "T1, Trace amine-associated receptor 1", "experiment": "Antagonist activity at mouse TAAR1 assessed as reversal of endogenous beta-PEA effect", "type": "functional", "procedure,_shortened": "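Mouse TAAR1 antagonist dose–response run as an in vitro cAMP functional assay. Efficacy is the reversal of the effect of the endogenous agonist β-PEA, with 100% efficacy defined as 0% min% stim. Values are averages of at least two independent experiments.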"}, "[36]": {"target": "Galanin receptor type 2 (Homo sapiens) (UniProt O43603)", "experiment": "Displacement of [125I]Galanin from human recombinant GAL2 receptor expressed in CHO cells", "type": "cell-based", "settings": "concentration not given here"}}}
{"smiles": "CCOc1cccc(NC(=O)c2ccc(N3CCCC3)c(C(F)(F)F)c2)c1", "values": [{"measurement": "inhibition", "setting": "[1]", "result": 9, "unit": "%"}, {"measurement": "inhibition", "setting": "[2]", "result": 15, "unit": "%"}, {"measurement": "inhibition", "setting": "[3]", "result": 19, "unit": "%"}, {"measurement": "inhibition", "setting": "[4]", "result": 6, "unit": "%"}, {"measurement": "half-life", "setting": "[5]", "result": 1.9, "unit": "h"}, {"measurement": "inhibition", "setting": "[6]", "result": 43, "unit": "%"}, {"measurement": "inhibition", "setting": "[7]", "result": 7, "unit": "%"}, {"measurement": "inhibition", "setting": "[8]", "result": 2, "unit": "%"}, {"measurement": "inhibition", "setting": "Rattus norvegicus [9]", "result": -3, "unit": "%"}, {"measurement": "inhibition", "setting": "[10]", "result": 8, "unit": "%"}, {"measurement": "inhibition", "setting": "[11]", "result": 80, "unit": "%"}, {"measurement": "inhibition at 10 µM", "setting": "[12]", "result": 39, "unit": "%"}, {"measurement": "inhibition", "setting": "[13]", "result": 25, "unit": "%"}, {"measurement": "Kp", "setting": "[14]", "result": 0.5}, {"measurement": "Ki", "setting": "[15]", "result": 0.9, "unit": "nM"}, {"measurement": "inhibition", "setting": "Homo sapiens", "result": 13, "unit": "%"}, {"measurement": "inhibition", "setting": "[16]", "result": 6, "unit": "%"}, {"measurement": "inhibition at 10 µM", "setting": "[17]", "result": 61, "unit": "%"}, {"measurement": "inhibition", "setting": "[18]", "result": -2, "unit": "%"}, {"measurement": "inhibition", "setting": "Rattus norvegicus [19]", "result": 88, "unit": "%"}, {"measurement": "inhibition", "setting": "[20]", "result": 53, "unit": "%"}, {"measurement": "inhibition", "setting": "Rattus norvegicus [21]", "result": 16, "unit": "%"}, {"measurement": "inhibition", "setting": "[22]", "result": -1, "unit": "%"}, {"measurement": "Cmax", "setting": "[23]", "result": 590, "unit": "ng/mL"}, {"measurement": "Kp", "setting": "[24]", "result": 0.5}, {"measurement": "inhibition", "setting": "[25]", "result": 54, "unit": "%"}, {"measurement": "inhibition", "setting": "[26]", "result": -10, "unit": "%"}, {"measurement": "inhibition", "setting": "[27]", "result": 44, "unit": "%"}, {"measurement": "inhibition", "setting": "[28]", "result": 38, "unit": "%"}, {"measurement": "inhibition", "setting": "Rattus norvegicus [29]", "result": 10, "unit": "%"}, {"measurement": "Vd", "setting": "[30]", "result": 3.7, "unit": "L/kg"}, {"measurement": "inhibition", "setting": "[31]", "result": 42, "unit": "%"}, {"measurement": "inhibition", "setting": "[32]", "result": 2, "unit": "%"}, {"measurement": "inhibition", "setting": "[33]", "result": 6, "unit": "%"}, {"measurement": "inhibition", "setting": "[34]", "result": 21, "unit": "%"}, {"measurement": "IC50", "setting": "[35]", "result": 28, "unit": "nM"}, {"measurement": "inhibition", "setting": "[36]", "result": 13, "unit": "%"}]}
